Only some compounds are listed: those with a hit (about 3% of all), similar ones and a draw of the others.
UBC13 polyUb – inhibitors of human UBC13 polyubiquitin chain formation | inhibition, % at 20 µM | P61088 | TR-FRET | hit rate 0.47% among 330,000; in the data active = inhibition above about 45%, passing the limit was not always enough; inconclusive = no clear call, values can overlap the other calls
Target sequence (P61088 whole entry, looked up): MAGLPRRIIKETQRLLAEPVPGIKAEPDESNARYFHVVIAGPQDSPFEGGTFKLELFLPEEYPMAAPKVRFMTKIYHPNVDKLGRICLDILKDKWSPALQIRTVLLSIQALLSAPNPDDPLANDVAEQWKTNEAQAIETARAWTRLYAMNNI
iPSC survival up – hiPSC single-cell survival enhancement; survival enhancement, % at 20 µM; hit rate 0.044% among 360,000; ATPlite luminescence; 100% = ROCK inhibitor wells, 0% = DMSO; in the data active = survival enhancement above about 18%;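 note: cells exposed to compounds for 16 hours before the ATP read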
Exocytosis inh – lytic granule exocytosis inhibition. TALL-104 LAMP-1 surface exposure, flow cytometry; cells stimulated with thapsigargin and PMA. hit rate 0.66% among 360,000. AID 651702. inhibition, % at 10 µM;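 active = inhibition above about 55%, limit read from the data; inconclusive = no clear call, values can overlap the other calls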
MIN6 prolif – MIN6 beta-cell proliferation induction. MIN6 cells proliferation, ATPlite luminescence, 48 h; cells starved in 0.2% serum; 100% = growth in 10% serum. proliferation, % at 10 µM. hit rate 0.29% among 330,000;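 active = compounds whose signal lies at least 3.5 SD above the mean of all wells on their plate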;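 note: 0% = DMSO-treated cells in low-serum medium and 100% = 10% serum control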
Apaf-1 inh – blocks human Apaf-1 apoptosome activity; O14727; reconstituted apoptosome caspase-3 activity, DEVD-Rh110 fluorescence; inhibition, % at 20 µM; hit rate 0.71% among 330,000; AID 489030; active = inhibition of at least 40% at 20 µM;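 note: plate controls were DMSO wells for no effect and DEVD-CHO caspase inhibitor wells for full effect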
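Material: reconstituted apoptosome with Apaf-1, cytochrome c, caspase-9, procaspase-3, dATP. Technique: Rh110 fluorescence intensity. Buffer or medium: pH 7.5 Hepes buffer with CHAPS, BSA, DTT. Times: 30 min plus 50 min, RT.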
MPTP inh – inhibitors of mitochondrial permeability transition pore | isolated mouse mitochondria, Ca2+ swelling absorbance, 30 min | inhibition, % at 10 µM | hit rate 1.4% among 360,000 | AID 602449;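 active = inhibition of 50% or more, scaled per plate between neutral and stimulator controls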;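 note: 0% = DMSO wells given calcium and 100% = 1 mM EGTA wells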
Apaf-1 inh conf2 – Apaf-1 inhibition, single-dose confirmed; shares compounds with Apaf-1 inh; reconstituted apoptosome, caspase-3 DEVD-Rh110 fluorescence; inhibition, % at 20 µM; hit rate 25% among 1,800; AID 504614;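 active = mean inhibition of at least 40% at 20 µM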;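 note: plate controls were DMSO wells for no effect and DEVD-CHO caspase inhibitor control wells for full effect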
Rh110 interf inh – Rh110 signal interference in Apaf-1 inhibitor counter-screen; shares compounds with Apaf-1 inh; Rh110 fluorescence interference, quenched caspase reaction; activation (fluorescence interference), % at 20 µM; 1,800 tested, under 10 active;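 active = signal rise of 40% or more at 20 µM, treated as a fluorescence artifact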
Apaf1 inh interf – counter-screen for Apaf-1 inhibitors: fluorescence interference, dose response; fluorescence interference counterscreen, Apaf-1 assay format; 460 tested, under 10 active; IC50, µM; shares compounds with Apaf-1 inh; AID 588538; call rule not given here
Starred values were filed as active, the others as inactive; ? = inconclusive; . = not tested or not shown; ! = a repeat was not active.

SMILES | UBC13 polyUb | iPSC survival up | Exocytosis inh | MIN6 prolif | Apaf-1 inh | MPTP inh | Apaf-1 inh conf2 | Rh110 interf inh | others
COc1ccc(C(C(=O)NCC2CCCO2)N(C(=O)c2snc(C(N)=O)c2N)c2ccccc2C)cc1OC (configuration not stated) | 10.2 | -0.3 | -0.2 | -1.2 | 6.8 | 0.7 | . | .
Cc1cccc(C)c1NC(=O)CSc1nnc(-c2ccco2)c(-c2ccco2)n1 | -13.5 | -1.7 | 0.8 | -2.0 | 41.7* | -0.9 | 26.9 | 1.7
CN(CC(=O)Nc1ccccc1Cl)C(=O)COC(=O)c1ccc([N+](=O)[O-])s1 | -6.8 | -0.2 | 0.3 | -4.9 | 11.9 | 0.0 | . | .
CCC/C(=C1/c2ccccc2C(=O)N1c1ccccc1)c1cnc(OC)nc1 | -3.2 | -0.2 | 15.3 | -6.3 | 41.0* | 0.4 | 24.0 | 2.2
CCCc1cc(=O)oc2c3c(c4c(c12)OC(C)(C)C=C4)OC(C)C(C)C3O (configuration not stated) | 10.4 | 5.9 | 3.9 | -5.9 | 52.7* | 0.3 | 47.1* | 11.5 | Apaf1 inh interf=>100
COc1c(C)cc(C(O)c2ncc(-c3ccc(Cl)cc3)[nH]2)cc1C (configuration not stated) | . | 5.1 | -5.2 | . | . | 2.5 | . | .
CCC(CO)Oc1cc(NCc2ccccc2C)c2ncn(C(C)C)c2c1 (configuration not stated) | -10.9 | 0.3 | 3.0 | -1.5 | 34.4 | 0.0 | . | .
COc1ccc(C(CNC(=O)c2cccc(S(=O)(=O)N(C)c3ccccc3)c2)N2CCCC2)cc1 (configuration not stated) | 9.7 | -1.3 | -1.4 | -5.7 | 43.5* | -1.4 | 19.2 | 6.8
CC(C)CNC(=O)C(=O)NCC1OCCCN1S(=O)(=O)c1ccc2c(c1)OCCO2 (configuration not stated) | 1.1 | 0.3 | 4.3 | -3.9 | -0.4 | 1.3 | . | .
COc1ccc(-n2ncc3c(=O)n(CC(=O)NC(C)C)cnc32)cc1 | 7.5 | -0.1 | -3.0 | -0.9 | -10.1 | -0.7 | . | .
CCOC(=O)c1c(C)oc2c1C(=O)c1ccccc1C2=O | -77.7 | -2.8 | 3.3 | -5.7 | 68.5* | 2.9 | 67.8* | 1.6 | Apaf1 inh interf=>100
COc1ccc(-n2cc(CNCCN3CCOC3=O)c(-c3ccccc3Cl)n2)cc1 | -1.2 | -0.2 | -0.6 | -1.8 | -14.4 | -0.6 | . | .
CCOc1ccccc1N1CCN(C(=O)C2c3ccccc3Oc3ccccc32)CC1 | -3.0 | 2.7 | 8.7 | -3.0 | 40.9* | 2.9 | 40.2* | 7.3 | Apaf1 inh interf=>100
Cc1ccc(N2CCN(S(=O)(=O)c3cccs3)CC2C)cc1 (configuration not stated) | -3.8 | 0.3 | 1.2 | -4.6 | 62.2* | -0.7 | 15.0 | 8.7
CC#CCOCC1CNC(=O)O1 (configuration not stated) | . | 1.3 | -1.8 | . | . | -1.8 | . | .
CCOC(=O)c1c(C)n(-c2ccc(C)cc2)c2c(C(C(C)=O)C(=O)O)c(Br)c(O)c(O)c12 (configuration not stated) | -18.9 | -0.6 | 3.1 | -3.9 | 49.6* | -3.6 | 62.3* | 4.8 | Apaf1 inh interf=>100
CCCCc1nc2sc3c(SCC(=O)NCc4ccco4)ncnc3c2c2c1CCC2 | -73.2 | 2.1 | -0.9 | -2.5 | -5.3 | 0.0 | . | .
O=C(Nc1ccccc1-c1nc2ccccc2s1)c1cccnc1Cl | 8.2 | 1.7 | 1.1 | -3.9 | 5.6 | 1.0 | . | .
Cc1c(C(=O)c2ccc(F)cc2F)c2ccccn2c1CCC#N | -61.0 | 0.0 | -22.5 | 0.0 | 62.7* | 2.2 | 24.2 | 9.7
N#Cc1c(N2CCN(c3ccc(F)cc3)CC2)nc(N)c2c(N)nc3c(c12)CC(=O)N3C1CC1 | . | -0.4 | 11.7 | . | . | 1.2 | . | .
CCc1ccc(N(C(=O)c2snc(C(N)=O)c2N)C(C(=O)NCC2CCCO2)c2cccs2)cc1 (configuration not stated) | 43.8 | 1.9 | -0.2 | -2.1 | 15.4 | 2.1 | . | .
Cc1nn(-c2ccc(C(=O)NCC(c3ccco3)N3CCCC3)cc2)c(C)c1Cl (configuration not stated) | 6.0 | -0.1 | -0.3 | -5.3 | 7.5 | 0.7 | . | .
CC(=O)Oc1ccccc1C(=O)Nc1ccccc1C(=O)N1CCCCC1 | -0.4 | -0.6 | 0.3 | -3.3 | 1.5 | -0.6 | . | .
CCc1nc2ccc(C(=O)N(CC)CCN(C)C)cn2c1N(C)C(=O)C1CCCCC1 | . | -0.7 | -0.6 | . | . | -1.3 | . | .
CCCCn1nnnc1C1(C)CCC(=O)N1CCc1ccccc1F (configuration not stated) | . | 0.7 | -5.8 | . | . | 0.6 | . | .
SMILES | UBC13 polyUb | iPSC survival up | Exocytosis inh | MIN6 prolif | Apaf-1 inh | MPTP inh | Apaf-1 inh conf2 | Rh110 interf inh | others
Cc1c(C(=O)N2CCCC2)sc(NC(=O)c2ccc(Cl)cc2)c1C#N | -5.5 | 0.1 | -1.8 | -2.7 | 14.8 | 18.3 | . | .
COc1ccc(C(=O)N(Cc2ccccc2)c2cccc(C)c2)cc1S(=O)(=O)N1CCOCC1 | 5.4 | 0.6 | 8.3 | -5.9 | 45.2* | -1.1 | 34.6 | 4.4
Cc1ccc2[nH]c3c(c2c1)CN(C(=O)CN1CCN(c2cccc(C)c2C)CC1)CC3 | 1.9 | 7.1 | 0.0 | -3.8 | 42.6* | 1.5 | 18.8 | 6.4
COc1cc(OC)c(NC2=CC(=O)C(=O)c3ccccc32)cc1Cl | -327.9 | -0.8 | 6.4 | -5.9 | 91.6* | 4.0 | 92.1* | 8.9 | Apaf1 inh interf=>100
COc1ccc(-n2nc(C(=O)NCC(=O)NC3CCCC(C)C3C)c3ccccc3c2=O)cc1 (configuration not stated) | 15.3 | 0.0 | 3.0 | 0.0 | 51.2* | 3.4 | 36.2 | 6.5
Cn1c(=Nc2ccc(N3CCOCC3)cc2)ccc2ccccc21 | -1.7 | 0.7 | 2.0 | -1.5 | 6.5 | -0.2 | . | .
Cc1nc(SCC(=O)NCC2CCCO2)[nH]c(=O)c1C (configuration not stated) | 0.5 | 0.0 | 9.0 | 1.7 | 0.5 | -0.2 | . | .
COc1ccc(CNc2ccc3cn[nH]c3c2)c(OC)c1OC | 6.4 | -0.4 | 0.1 | -2.2 | 46.2* | 0.8 | 39.1 | -1.8
COc1ccccc1NC(=O)c1nc[nH]c1C(=O)Nc1ccccc1OC | 1.6 | 0.5 | -2.4 | -4.0 | 94.5* | 1.4 | 0.3 | 0.9
COc1cc(OC)c(C(=O)/C=C/c2ccc(OCc3ccccc3)c(OC)c2)c(OC)c1 | -2.6 | 0.0 | 6.1 | -2.9 | 5.7 | 0.2 | . | .
Cc1ccc(-c2nn3c(C)nnc3c3ccccc23)cc1S(=O)(=O)NC(C)c1ccccc1 (configuration not stated) | 9.2 | -0.3 | -3.0 | -1.0 | 56.6* | 0.1 | 61.5* | 8.2 | Apaf1 inh interf=>100
CN(C)CCCNC(=O)C[C@H]1C[C@H](C(=O)N2CCOCC2)[C@@]2(CCC3CCCC3)c3[nH]c4cc(-c5ccco5)ccc4c3CCN2C1=O | . | -2.2 | 0.9 | . | 67.5* | -3.8 | 27.8 | 2.9
O=C(NCc1nnnn1-c1ccc(F)cc1)C1CC(=O)N(c2ccc(F)cc2)C1 (configuration not stated) | -8.3 | -0.6 | -6.2 | 3.3 | 2.7 | 3.1 | . | .

Assay outcomes as filed in PubChem BioAssay.
